Reference: ChEMBL document CHEMBL1146290, “Core exploration in optimization of chemokine receptor CCR4 antagonists” (Bioorg Med Chem Lett, 2007)
pIC50: −log10 of the molar value. Activity calls are given as the source filed them. No cut-off for these calls is given here.

How the values were obtained:
[1] = target: T1, C-C chemokine receptor type 4 (Homo sapiens, UniProt P51679); assay: Displacement of [125I]MDC from human CCR4 expressed in HEK293 cells; format: cell-based
T1 sequence (P51679 whole entry): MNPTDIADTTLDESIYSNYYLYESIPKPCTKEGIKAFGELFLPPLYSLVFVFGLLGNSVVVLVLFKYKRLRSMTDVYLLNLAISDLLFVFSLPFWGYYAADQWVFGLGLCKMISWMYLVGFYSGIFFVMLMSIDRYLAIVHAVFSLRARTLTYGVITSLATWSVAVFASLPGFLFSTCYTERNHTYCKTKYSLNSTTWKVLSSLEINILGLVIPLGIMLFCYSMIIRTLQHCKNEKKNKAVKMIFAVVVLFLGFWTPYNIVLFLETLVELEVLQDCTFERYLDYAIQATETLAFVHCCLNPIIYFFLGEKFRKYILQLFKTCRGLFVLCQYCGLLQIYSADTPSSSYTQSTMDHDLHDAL

[2] = target: T2, C-C chemokine receptor type 4 (Mus musculus) (UniProt P51680); assay: Inhibition of ovalbumin-induced eosinophil infiltration in BALB/c mouse allergic inflammation model at 5 mg/kg, po; format: functional, organism-based; design: dose 5 mg/kg
T2 sequence (whole entry): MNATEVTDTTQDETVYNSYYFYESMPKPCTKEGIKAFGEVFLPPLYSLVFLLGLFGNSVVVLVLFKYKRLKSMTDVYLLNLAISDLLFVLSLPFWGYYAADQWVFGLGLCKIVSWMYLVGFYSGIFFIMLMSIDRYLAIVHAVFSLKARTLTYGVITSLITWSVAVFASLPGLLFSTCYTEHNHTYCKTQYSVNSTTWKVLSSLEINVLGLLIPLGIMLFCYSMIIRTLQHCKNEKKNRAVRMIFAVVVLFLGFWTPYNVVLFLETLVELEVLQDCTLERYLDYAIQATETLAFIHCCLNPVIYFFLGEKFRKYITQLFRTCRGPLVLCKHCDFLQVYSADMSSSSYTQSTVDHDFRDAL
How it was run: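 Mice previously immunized with ovalbumin; dexamethasone given orally at 5 mg/kg as reference control. Total leukocytes, total eosinophils and percent eosinophils counted in bronchoalveolar lavage fluid. Seven to eight mice per group; means ± SEM; significance versus vehicle group by ANOVA with Dunnett's test (p < 0.05).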

[3] = Toxicity in human immortalized hepatocytes; format: cell-based, Hepatocyte
[4] = target: CYP450 (isoform not stated) (Homo sapiens, UniProt P04798+P05177+P05181+P08684+P10632+P10635+P11509+P11712+P13584+P20813+P20815+P20853+P24462+P24903+P33260+P33261+P51589+P78329+P98187+Q02928+Q08477+Q16678+Q16696+Q5TCH4+Q6VVX0+Q7Z449+Q8TAV3+Q96SQ9+Q9HB55); assay: Inhibition of CYP450; format: ADME
[5] = target: T1, C-C chemokine receptor type 4; assay: Antagonist activity at human CCR4 expressed in CEMS529 cells assessed as effect on calcium mobilization; format: functional, cell-based
[6] = Carcinogenicity in SOS chromotest; format: ADME
[7] = Metabolic stability in human microsomes; format: ADME, Microsome
[8] = target: T2, C-C chemokine receptor type 4 (Mus musculus); assay: Inhibition of ovalbumin-induced eosinophil infiltration in sc dosed BALB/c mouse allergic inflammation model
[9] = target: T2, C-C chemokine receptor type 4 (Mus musculus); assay: Inhibition of ovalbumin-induced eosinophil infiltration in BALB/c mouse allergic inflammation model at 30 mg/kg, sc

Compound `CCN(CC)CCCC(C)Nc1nc(NCc2ccc(Cl)cc2Cl)nc2ccccc12` (configuration not stated) has a pIC50 [1] of 5.72.
With `CCN(CC)CCCC(C)Nc1ncc2ncn(Cc3ccc(Cl)cc3Cl)c2n1` (configuration not stated) the pIC50 [1] was 6.09.
`CCN(CC)CCCC(C)Nc1nc(NC)nc(NCc2ccc(Cl)cc2Cl)n1` (configuration not stated) gave a pIC50 [1] of 5.44.
With `C[C@@H]1C[C@H]2[C@@H]3CCC4=CC(=O)C=C[C@]4(C)[C@@]3(F)[C@@H](O)C[C@]2(C)[C@@]1(O)C(=O)CO` the Activity [2] was “Active”.
For `CCN(CC)CCCC(C)Nc1nc(NCc2ccc(Cl)cc2Cl)nc2nc[nH]c12` (configuration not stated), the pIC50 [1] was 5.68.
Compound `CCN(CC)C(C)CCCNc1nccc(NCc2ccc(Cl)cc2Cl)n1.N` (configuration not stated) has a pIC50 [1] of 6.55, a pIC50 [3] of under 4.40 and a pIC50 [4] of under 6.00. For the same compound, the pIC50 [5] was 6.10, the Activity [6] was “Non-toxic” and the Stability [7] was 0.1 nmol/mg/min.
With `CCN(CC)CCCC(C)Nc1nc(NCc2ccc(Cl)cc2Cl)c2c(ncn2CC)n1` (configuration not stated) the pIC50 [1] was 5.96.
With `CCN(CC)CCCC(C)Nc1nc(NCc2ccc(Cl)cc2Cl)nc2ncn(CC)c12` (configuration not stated) the pIC50 [1] was 5.59.
In the case of `CCN(CC)CCCC(C)Nc1nc(NCc2ccc(Cl)cc2Cl)c2[nH]cnc2n1` (configuration not stated), the pIC50 [1] was 5.31.
With `CCN(CC)CCCC(C)Nc1ncc2c(ncn2Cc2ccc(Cl)cc2Cl)n1` (configuration not stated) the pIC50 [1] was 6.08.
In the case of `O=C([C@@H]1CCCCN1)N1CCN(c2nc(NCc3ccc(Cl)cc3Cl)c3cccnc3n2)CC1`, the ED50 [8] was 10 mg/kg, the Activity [9] was “Active” and the Stability [7] was 0.003 nmol/mg/min.
With `CCN(CC)CCCC(C)Nc1ccc2cnn(Cc3ccc(Cl)cc3Cl)c2n1` (configuration not stated) the pIC50 [1] was 6.55.
Compound `CCN(CC)CCCC(C)Nc1nc(NCc2ccc(Cl)cc2Cl)c2ccccc2n1` (configuration not stated) has a pIC50 [1] of 6.30.
Compound `CCN(CC)CCCC(C)Nc1nc(NCc2ccc(Cl)cc2Cl)c2cccnc2n1` (configuration not stated) has a pIC50 [1] of 6.85.
For `O=C([C@@H]1CCCN1)N1CCN(c2nc(NCc3ccc(Cl)cc3Cl)c3cccnc3n2)CC1`, the pIC50 [1] was 7.10.
